# About 1,200 (0.32%) of roughly 370,000 compounds were called active.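 Rule for the calls: active = inhibition above the mean of all tested compounds plus 3 SD, set per campaign (cut at about 25% in these data); inactive = the rest.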 The entries come from a sample that favours actives as a whole.
# Target: Tyrosyl-DNA phosphodiesterase 2 (Homo sapiens) (UniProt O95551)
# Test: blockers of TDP2 phosphodiesterase activity – biochemical, epi absorbance, recombinant enzyme, primary screen (AID 720702);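 note: 0% = DMSO with enzyme and 100% = buffer with substrate but no TDP2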
# Details: recombinant TDP2, T5PNP hydrolysis, p-nitrophenol absorbance 415 nm; at 12.8 µM; active compounds read high
# In short: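 System: recombinant human TDP2 / Amount: 120 nM TDP2 per well / Also added: 5 mM T5PNP chromogenic substrate / Doses: 12.8 µM single point, 1% DMSO / Incubation: 2 h at 37 °C / Detection: p-Nitrophenol epi absorbance / Evaluation: % inhibition relative to enzyme-containing and enzyme-free wells / Repeats: singlicate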
# Tyrosyl-DNA phosphodiesterase 2 (Homo sapiens), sequence (O95551 whole entry, looked up): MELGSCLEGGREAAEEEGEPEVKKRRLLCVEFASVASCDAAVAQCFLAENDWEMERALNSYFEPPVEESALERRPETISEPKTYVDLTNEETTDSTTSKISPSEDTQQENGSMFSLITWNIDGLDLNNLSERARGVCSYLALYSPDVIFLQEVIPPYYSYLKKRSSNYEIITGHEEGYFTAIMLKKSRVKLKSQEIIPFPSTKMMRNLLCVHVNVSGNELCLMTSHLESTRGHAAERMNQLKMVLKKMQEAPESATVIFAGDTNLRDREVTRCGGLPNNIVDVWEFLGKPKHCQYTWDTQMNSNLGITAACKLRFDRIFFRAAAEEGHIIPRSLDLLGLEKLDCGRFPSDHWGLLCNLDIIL
row,SMILES,inhibition
1,CCOC(=O)N1CCC(NC(=O)Cc2cn(C)c3ccccc23)CC1,-2.66% (inactive)
2,CCN(CC(=O)NCc1cccs1)c1nnnn1-c1ccccc1,-4.19% (inactive)
3,CC[C@@H](CCC(=O)N(c1ccccc1)c1ccccc1)C1CC1,-0.32% (inactive)
4,Cc1sc2nc(SCC(=O)c3ccc(O)c(O)c3)n(Cc3ccco3)c(=O)c2c1C,-1.34% (inactive)
5,C[C@@H]1CN([C@@H](C)CO)C(=O)c2cccc(NC(=O)Nc3cccc4ccccc34)c2O[C@H]1CN(C)S(=O)(=O)c1ccccc1F,-6.81% (inactive)
6,O=C(N[C@H](C(=O)N1CCC[C@H]1C(=O)NCCc1ccccc1Cl)c1ccccc1)c1ccccc1,3.26% (inactive)
7,O=C1Nc2ccccc2OC1CC(=O)N1CCCCCCC1 (stereo not given),4.41% (inactive)
8,Cc1ccc(-n2c(SCC(=O)Nc3ccc(S(=O)(=O)Nc4nccs4)cc3)nnc2-c2ccncc2)cc1,-0.21% (inactive)
9,COC1=C[C@H](C(=O)NCCNC(C)=O)[C@H](C)[C@@H](c2ccccc2)CC1=O,6.52% (inactive)
10,CC1=C2C(=O)OC(c3ccoc3)C2(C)CCC1 (stereo not given),-14.5% (inactive)
11,COc1cc(NC(=O)COC(=O)c2cnc(C)cn2)c(C)cc1[N+](=O)[O-],-5.59% (inactive)
12,COC(=O)[C@]12C[C@H](CC(=O)NCc3cccs3)C(=O)N(CCc3ccc(OC)c(OC)c3)C1=C[C@H](C(C)C)O[C@@H]2C1CC1,3.66% (inactive)
13,NS(=O)(=O)c1cc(C(=O)OCC(=O)NNC(=O)c2ccccc2)ccc1Cl,-0.47% (inactive)
14,COc1ccc(Cl)cc1NC(=O)CN1CCN(C(=O)N2CCOCC2)CC1,5.78% (inactive)
15,C=CCn1c(SCc2ccc(Cl)c(Cl)c2)nnc1C(CO)NC(=O)c1ccc(OC)cc1 (stereo not given),-1.56% (inactive)
16,CCC(=O)Nc1ccc2nn(-c3ccc(F)cc3)nc2c1,-12.3% (inactive)
17,O=C(CSc1ccc(-c2ccccn2)nn1)Nc1ccccc1,-4.03% (inactive)
18,CC1CCN(c2ccc(C(=O)O)cc2NS(=O)(=O)c2ccc(Br)s2)CC1,4.53% (inactive)
19,COC(=O)[C@]12C[C@H](CC(=O)NCCc3ccccc3OC)C(=O)N(Cc3ccccc3)C1=C[C@H](C(C)C)O[C@@H]2C1CC1,-7.01% (inactive)
20,O=C1Nc2ccc([N+](=O)[O-])cc2C1=Nc1cccc(CO)c1,36.9% (active)
21,CCCCCCCCCCCCCCCC(=O)OC/C=C(C)/C=C/C=C(C)/C=C/C1=C(C)CCCC1(C)C,2.56% (inactive)
22,COc1ccc(NC2=CC(=S)NC(C)(C)C2)cc1,-0.55% (inactive)

row,SMILES,inhibition
1,O=C(NC1=CC(=O)c2ccccc2C1=O)c1ccccc1,44.5% (active)
2,Cc1cc(C)c(OCCN2CC(C)OC(C)C2)c(Br)c1 (stereo not given),30.7% (active)
3,COc1cccc(Cn2cc(COC(=O)Nc3ccc(F)cc3)nn2)c1,4.69% (inactive)
4,COc1ccc(-c2ccc3c(n2)CCCN3S(=O)(=O)c2ccc(C)cc2)cc1,4.76% (inactive)
5,Clc1ccc(C2=CSC3=Nc4cccc5cccc(c45)N23)cc1,65.8% (active)
6,CCOC(=O)N1CCC(c2cc(=O)n(-c3ccccc3)[nH]2)CC1,79.4% (active)
7,Cc1ccc(C)c(OCCC(=O)OCC(=O)N2CCN(c3ccccc3)CC2)c1,-10.4% (inactive)
8,N#C/C(C(=O)N1CCOCC1)=C1/SC(Cc2ccc(F)cc2)C(=O)N1c1ccccc1 (stereo not given),2.43% (inactive)
9,CC1CCCC(NC(=O)c2cc(S(=O)(=O)N3CCCCC3)ccc2Cl)C1C (stereo not given),5.78% (inactive)
10,CN(C)c1ccc(N/C=C/C(=O)C(F)(F)F)cc1,40.7% (active)
11,COCCNc1nnc(SCC(=O)NNC(=O)c2ccco2)s1,5.04% (inactive)
12,O=C1C2C3C=CC(C4CC34)C2C(=O)N1/N=C/c1ccc(-c2ccccc2[N+](=O)[O-])o1 (stereo not given),11.7% (inactive)
13,CCOC(=O)Cn1c2c(n(-c3ccc(F)cc3)c1=O)C=C(c1ccccc1)[C@@H](C)C(C(=O)N(C)C1CCCCC1)=C2,-5.6% (inactive)
14,Cc1nc(CNc2ncnc3ccc(-c4ccc5c(c4)OCO5)cc23)cs1,0.28% (inactive)
15,CS(=O)(=O)N1CCCC(C(=O)N2CCOCC2)C1 (stereo not given),7.83% (inactive)
16,C[C@H]1[C@H](NC(=O)c2cccc(N(C)C)c2)CC[C@@]23CCCN2C(=O)CCC[C@@H]13,-4.75% (inactive)
17,Cc1cc(C)n2ncc(C(=O)Nc3ccc4c(c3)OCCO4)c2n1,-3.81% (inactive)
18,COc1ccc(-c2ccc3nnc(SCC(=O)Nc4ccc(NC(C)=O)cc4)n3n2)cc1,-3.62% (inactive)
19,COc1ccc(-c2csc(Nc3ccc(O)cc3)n2)cc1,26.4% (active)
20,COc1cc(/C=C/C(=O)n2cnc3ccccc32)cc(OC)c1OC,-7.12% (inactive)
21,CC(C)N1C(=O)C2C(C(=O)NC3CCCCC3)C3C=CC2(O3)C1C(=O)NC1CCCC1 (stereo not given),3.15% (inactive)
22,C=CCN1C(=O)[C@@H](CC(=O)NCCCCc2ccccc2)[C@]2(C(=O)OCC)CCCCC/C=C/12,3.84% (inactive)

row,SMILES,inhibition
1,CCCCCCCCc1c(O)nc(-n2[nH]c(C)c(CCO)c2=O)[nH]c1=O,41.6% (active)
2,COc1ccc(N(CC(=O)Nc2cc(OC)cc(OC)c2)S(=O)(=O)c2c(C)n[nH]c2C)cc1,10.8% (inactive)
3,CC(C)CCNC(=O)C1CCC(CNc2c(N3CCC(C)CC3)c(=O)c2=O)CC1 (stereo not given),-1.37% (inactive)
4,Cc1ccc(OCCCCc2c(C)n[nH]c2C)cc1,25.9% (active)
5,CCOc1ccc(C(c2c(C)[nH][nH]c2=O)c2c(C)[nH][nH]c2=O)cc1OCC,25.3% (active)
6,CCc1cc(=O)oc2cc(OCC(=O)N3CCCc4ccccc43)ccc12,6.19% (inactive)
7,C[C@H](C(=O)N(C)c1ccccc1)[C@@H](O)c1ccc2ccccc2c1,6.57% (inactive)
8,O=C(Nc1cc(F)cc(F)c1)OC1CCC12CCC(c1ccccc1)CC2 (stereo not given),3% (inactive)
9,Cc1cc2nc3c(=O)[nH]c(=O)nc-3n(C[C@H](O)[C@H](O)[C@H](O)CO)c2cc1C,3.4% (inactive)
10,CCC[C@H]1C(=O)CC[C@@]23CCCN2C(=O)CCC[C@@H]13,2.8% (inactive)
11,Cc1ccc(C2=CCN(C)C(=O)N2c2ccc(Cl)cc2)cc1,8.05% (inactive)
12,c1ccc(Cc2cc[n+](Cc3ccccc3)cc2)cc1,6.8% (inactive)
13,O=C(OCC(=O)N1CCOCC1)c1ccc(N2CCOCC2)c([N+](=O)[O-])c1,-4.23% (inactive)
14,COCCn1nnnc1C(c1cc2ccc(OC)cc2[nH]c1=O)N1CCc2ccccc2C1 (stereo not given),41.1% (active)
15,Nc1nc2n(n1)C(c1ccco1)CC(c1ccc(Cl)c(Cl)c1)N2 (stereo not given),-12.1% (inactive)
16,CCCCC1=CC2=CC(=O)C(C)(OC(=O)CC)C(=O)C2=CN1CCCOC(C)C (stereo not given),13.3% (inactive)
17,Cc1nc([N+](=O)[O-])cn1CC(=O)Nc1ccc(Cl)cc1,7.84% (inactive)
18,CCOC(=O)c1nc(N)sc1C(=O)OCC,-14.1% (inactive)
19,COC(=O)C1CN(Cc2cn(Cc3ccc(F)cc3)nn2)CCS(=O)(=O)N1Cc1ccc(Cl)cc1 (stereo not given),-3.71% (inactive)
20,Cc1cc(C)nc(NC(=S)N2CCN(c3ccc(C(F)(F)F)cn3)CC2)c1,-1.93% (inactive)
21,C=CCc1cc(C)ccc1OCCCn1ccnc1,-6.81% (inactive)
22,CCSc1nnc(SCC(=O)NNC(=O)c2ccccc2F)s1,24.7% (active)

row,SMILES,inhibition
1,CCc1ccc(OCC(=O)OC(C)C(=O)NC2CC2)cc1 (stereo not given),-6.8% (inactive)
2,O=c1[nH][nH]c(C(F)(F)F)c1C=NCc1ccccc1Cl,4.32% (inactive)
3,CCOC(=O)c1c(C)[nH]c2c1-c1ccccc1C(=O)C2=O,55.1% (active)
4,CCSC(C)CC1C/C(=N/O)c2c(C)noc2C1 (stereo not given),4.33% (inactive)
5,CCOC(=O)c1ccc(NC(=O)c2c(N)n(C)c(=O)[nH]c2=O)cc1,3.07% (inactive)
6,CC1(OC(=O)C2CCCC2)C(=O)C=C2C=C(c3ccc(C#N)cc3)OC=C2C1=O (stereo not given),0.49% (inactive)
7,CCCN(CCC)c1c([N+](=O)[O-])c(=O)oc2ccccc12,6.98% (inactive)
8,O=C(CN1C(=O)CSC1=O)N1CCCC(Nc2ccc(F)cc2)C1 (stereo not given),-8.75% (inactive)
9,Cc1nn2cc(-c3ccc(Cl)cc3)cnc2c1Br,4.6% (inactive)
10,CCCNC(=O)CCn1cc(-c2ccc(OC)cc2)nc1CCN,-1.08% (inactive)
11,COc1ccc([N+](=O)[O-])cc1C1NN=C(c2cccc3ccccc23)S1 (stereo not given),3.04% (inactive)
12,O=C(Nc1nccs1)C1CCN(S(=O)(=O)c2ccc(Cl)c(C(F)(F)F)c2)CC1,1.48% (inactive)
13,COC(=O)c1cc(S(=O)(=O)N2CCN(C(=O)C3CCCO3)CC2)cn1C (stereo not given),-2.33% (inactive)
14,Brc1ccc(COCCc2cn(Cc3ccccc3)c3ccccc23)cc1,-2.78% (inactive)
15,O=C(CSc1nnc2c(n1)[nH]c1ccccc12)NC1CCCCC1,-1.87% (inactive)
16,COc1ccc(CCNC(=O)COc2ccc3c(c2)OCO3)cc1,-6.66% (inactive)
17,Nc1nc(O)c(CC(=O)O)s1,27.2% (active)
18,O=C(NCCC1=CCCCC1)C1CCN(S(=O)(=O)c2ccc(Cl)s2)CC1,6.48% (inactive)
19,O=C(NCCCc1ccccc1)[C@H](Cc1ccccc1)NC1(C(=O)NCCc2c[nH]c3ccccc23)CCC1,2.05% (inactive)

# From PubChem BioAssay AID720702 (The Scripps Research Institute Molecular Screening Center, 2013)
